Experiments:
[1] = Toxicity in Salmonella typhimurium TA1537 assessed as growth inhibition after 1 hr; type: organism-based; details: salmonella enterica subsp. enterica serovar typhimurium, read-out: D50
Method in brief: (§1)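 Overnight shaken L-broth culture from frozen stock. 0.5 mL culture in L broth (10 mL total) with a range of drug concentrations, from nontoxic to clearly toxic, in 50% ethanol. Shaken at 37 °C for 1 h, centrifuged, resuspended in saline, diluted 1 in 10^4, plated in triplicate on L-broth plates, 37 °C, 2 days. Survival = 100Nt/Nc vs untreated. D50 from linear fit of log survival vs dose.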

Salmonella typhimurium [2] = test: Mutagenic activity in Salmonella typhimurium TA1537 assessed as mutation frequency at 10^4 times D50 after 1 hr; type: toxicity, organism-based; details: salmonella enterica subsp. enterica serovar typhimurium
Method in brief: (§2)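 Overnight L-broth culture (0.5 mL) exposed to drug (from 50% ethanol) in 10 mL L broth, 37 °C shaking, 1 h; concentration range from non-toxic to clearly toxic. Cells spun, resuspended in saline, plated in triplicate on minimal plates (1 mM histidine, biotin) and, diluted 1 in 10^4, on L-broth plates; 37 °C, 2 days. D50 interpolated from log % survival vs dose; mutation frequency = 100(MT − MC)/S50, background-corrected.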

[3] = Toxicity in Salmonella typhimurium TA98 assessed as growth inhibition after 1 hr; type: organism-based; details: salmonella enterica subsp. enterica serovar typhimurium, read-out: D50; method in brief: as §1
[4] = Toxicity in Salmonella typhimurium TA100 assessed as growth inhibition after 1 hr; type: organism-based; details: salmonella enterica subsp. enterica serovar typhimurium, read-out: D50; method in brief: as §1
Salmonella typhimurium [5] = test: Mutagenic activity in Salmonella typhimurium TA98 assessed as mutation frequency at 10^4 times D50 after 1 hr; type: toxicity, organism-based; details: salmonella enterica subsp. enterica serovar typhimurium; method in brief: as §2
Salmonella typhimurium [6] = test: Mutagenic activity in Salmonella typhimurium TA100 assessed as mutation frequency at 10^4 times D50 after 1 hr; type: toxicity, organism-based; details: salmonella enterica subsp. enterica serovar typhimurium; method in brief: as §2

CCCCS(=O)(=O)Nc1ccc(Nc2c3ccccc3nc3c(C(N)=O)cccc23)c(OC)c1.Cl
GI50 at 1 h [1]: 330 µM
log(M50) (Salmonella typhimurium [2]): 0

CCCS(=O)(=O)Nc1ccc(Nc2c3ccccc3nc3ccccc23)c(OC)c1.CS(=O)(=O)O
GI50 at 1 h [1]: 77.6 µM
log(M50) (Salmonella typhimurium [2]): -0.7

CCNc1ccc(Nc2c3ccccc3nc3ccccc23)cc1.Cl
GI50 at 1 h [1]: 100 µM
log(M50) (Salmonella typhimurium [2]): 1.88

CCS(=O)(=O)Nc1ccc(Nc2c3ccccc3nc3c(C(N)=O)cccc23)c(OC)c1.Cl
GI50 at 1 h [1]: 467 µM
log(M50) (Salmonella typhimurium [2]): 0.18

Br.CNc1ccc(Nc2c3ccccc3nc3ccccc23)cc1
GI50 at 1 h [1]: 82 µM
log(M50) (Salmonella typhimurium [2]): 2.05

CCCNc1ccc(Nc2c3ccccc3nc3ccccc23)cc1.Cl
GI50 at 1 h [1]: 98.9 µM
log(M50) (Salmonella typhimurium [2]): 1.67

CCCS(=O)(=O)Nc1ccc(Nc2c3ccccc3nc3c(C(N)=O)cccc23)c(OC)c1.Cl
GI50 at 1 h [1]: 642 µM
log(M50) (Salmonella typhimurium [2]): 0

CCCCNc1ccc(Nc2c3ccccc3nc3ccccc23)cc1.Cl
GI50 at 1 h [1]: 9.8 µM
log(M50) (Salmonella typhimurium [2]): 1

CCCCS(=O)(=O)Nc1ccc(Nc2c3ccccc3nc3ccccc23)c(OC)c1.CS(=O)(=O)O
GI50 at 1 h [1]: 69.7 µM
log(M50) (Salmonella typhimurium [2]): 0

COc1cc(NS(C)(=O)=O)ccc1Nc1c2ccccc2nc2c(C(N)=O)cccc12.Cl
GI50 at 1 h [1]: 698 µM
log(M50) (Salmonella typhimurium [2]): -0.7

CCS(=O)(=O)Nc1ccc(Nc2c3ccccc3nc3ccccc23)cc1.Cl
GI50 at 1 h [1]: 81.6 µM
log(M50) (Salmonella typhimurium [2]): 2

CCCCS(=O)(=O)Nc1ccc(Nc2c3ccccc3nc3cc(NC(C)=O)ccc23)cc1.CS(=O)(=O)O
GI50 at 1 h [1]: 148 µM
log(M50) (Salmonella typhimurium [2]): -0.3

CCCS(=O)(=O)Nc1ccc(Nc2c3ccccc3nc3cc(NC(C)=O)ccc23)cc1.CS(=O)(=O)O
GI50 at 1 h [1]: 114 µM
log(M50) (Salmonella typhimurium [2]): 0

CCCCCS(=O)(=O)Nc1ccc(Nc2c3ccccc3nc3cc(NC(C)=O)ccc23)cc1.CS(=O)(=O)O
GI50 at 1 h [1]: 17.7 µM
log(M50) (Salmonella typhimurium [2]): -0.1

CCS(=O)(=O)Nc1ccc(Nc2c3ccccc3nc3ccccc23)c(OC)c1.CS(=O)(=O)O
GI50 at 1 h [1]: 93.2 µM
log(M50) (Salmonella typhimurium [2]): -0.3

CCCCCCS(=O)(=O)Nc1ccc(Nc2c3ccccc3nc3ccccc23)cc1.Cl
GI50 at 1 h [1]: 9.4 µM
log(M50) (Salmonella typhimurium [2]): 0.3

CCCCCS(=O)(=O)Nc1ccc(Nc2c3ccccc3nc3ccccc23)cc1.Cl
GI50 at 1 h [1]: 15.6 µM
log(M50) (Salmonella typhimurium [2]): 0.6

CCCCCCNc1ccc(Nc2c3ccccc3nc3ccccc23)cc1.Cl
GI50 at 1 h [1]: 4.4 µM
log(M50) (Salmonella typhimurium [2]): -1

CCS(=O)(=O)Nc1ccc(Nc2c3ccccc3nc3cc(NC(C)=O)ccc23)cc1.CS(=O)(=O)O
GI50 at 1 h [1]: 221 µM
log(M50) (Salmonella typhimurium [2]): 0

COc1cccc2c1C(=O)c1c(O)c3c(c(O)c1C2=O)C[C@@](O)(C(C)=O)C[C@@H]3O[C@H]1C[C@H](N)[C@H](O)[C@H](C)O1 [DAUNORUBICIN]
GI50 at 1 h [3]: 13.1 µM
GI50 at 1 h [4]: 11.1 µM
GI50 at 1 h [1]: 7.4 µM
M50 (Salmonella typhimurium [5]): 20%
M50 (Salmonella typhimurium [6]): 4.5%
M50 (Salmonella typhimurium [2]): 0%
log(M50) (Salmonella typhimurium [2]): 0

COc1cccc2c1C(=O)c1c(O)c3c(c(O)c1C2=O)C[C@@](O)(C(=O)CO)C[C@@H]3O[C@H]1C[C@H](N)[C@H](O)[C@H](C)O1 [DOXORUBICIN]
GI50 at 1 h [3]: 6.1 µM
GI50 at 1 h [4]: 11.3 µM
GI50 at 1 h [1]: 16.3 µM
M50 (Salmonella typhimurium [5]): 14%
M50 (Salmonella typhimurium [6]): 0.5%
M50 (Salmonella typhimurium [2]): 0%
log(M50) (Salmonella typhimurium [2]): 0

CC(=O)Nc1ccc2c(Nc3ccc(NS(C)(=O)=O)cc3)c3ccccc3nc2c1.CS(=O)(=O)O
GI50 at 1 h [1]: 282 µM
log(M50) (Salmonella typhimurium [2]): -0.22

CCCS(=O)(=O)Nc1ccc(Nc2c3ccccc3nc3ccccc23)cc1.Cl
GI50 at 1 h [1]: 50.1 µM
log(M50) (Salmonella typhimurium [2]): 1.67

CCCCS(=O)(=O)Nc1ccc(Nc2c3ccccc3nc3ccccc23)cc1.Cl
GI50 at 1 h [1]: 49.3 µM
log(M50) (Salmonella typhimurium [2]): 0.78

CCCCCS(=O)(=O)Nc1ccc(Nc2c3ccccc3nc3c(C(N)=O)cccc23)c(OC)c1.Cl
GI50 at 1 h [1]: 466 µM
log(M50) (Salmonella typhimurium [2]): 0

CCCCCCS(=O)(=O)Nc1ccc(Nc2c3ccccc3nc3cc(NC(C)=O)ccc23)cc1.CS(=O)(=O)O
GI50 at 1 h [1]: 3.1 µM
log(M50) (Salmonella typhimurium [2]): 0

CS(=O)(=O)Nc1ccc(Nc2c3ccccc3nc3ccccc23)cc1.Cl
GI50 at 1 h [3]: 180 µM
GI50 at 1 h [4]: 194 µM
GI50 at 1 h [1]: 110 µM
M50 (Salmonella typhimurium [5]): 0%
M50 (Salmonella typhimurium [6]): 0%
M50 (Salmonella typhimurium [2]): 127%
log(M50) (Salmonella typhimurium [2]): 2.1

CCCCCS(=O)(=O)Nc1ccc(Nc2c3ccccc3nc3ccccc23)c(OC)c1.CS(=O)(=O)O
GI50 at 1 h [1]: 21.1 µM
log(M50) (Salmonella typhimurium [2]): 0

CCCCCCS(=O)(=O)Nc1ccc(Nc2c3ccccc3nc3ccccc23)c(OC)c1.CS(=O)(=O)O
GI50 at 1 h [1]: 15.3 µM
log(M50) (Salmonella typhimurium [2]): 0
